# NS3 helicase inh: HCV NS3 helicase inhibition; NS3 helicase DNA unwinding, Cy5 molecular beacon fluorescence; inhibition, % at 10.9 µM; actives 0.56% (n = 290,000); AID 1800;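 active = inhibition above the mean of all tested compounds plus 3 SD, set per campaign, cut at about 35% in these data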;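 note: 0% = DMSO wells and 100% = thioflavine S control wells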
#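 System: HCV NS3 helicase fragment; control set: DMSO and thioflavine S; technique: Cy5 fluorescence at 0 and 60 min, beacon hairpin quenching; reagent: beacon DNA duplex substrate plus ATP; replicates: singlicate; schedule: 1 h reaction at 25 °C, ATP-initiated; medium: MOPS buffer pH 6.5 with MgCl2, DTT, Tween20, BSA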
# PABP1 MLLE inh: inhibitors of microRNA-mediated deadenylation, human PABP1 MLLE binding; P11940; GST-MLLE / FITC-PAM2 fluorescence polarization; inhibition, % at 20 µM; actives 0.36% (n = 360,000); in the data active = inhibition above about 35%, passing the limit was not always enough;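 note: plate controls were DMSO wells with GST-MLLE for no effect and wells lacking GST-MLLE protein for full effect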
# Target sequence (P11940 whole entry, looked up): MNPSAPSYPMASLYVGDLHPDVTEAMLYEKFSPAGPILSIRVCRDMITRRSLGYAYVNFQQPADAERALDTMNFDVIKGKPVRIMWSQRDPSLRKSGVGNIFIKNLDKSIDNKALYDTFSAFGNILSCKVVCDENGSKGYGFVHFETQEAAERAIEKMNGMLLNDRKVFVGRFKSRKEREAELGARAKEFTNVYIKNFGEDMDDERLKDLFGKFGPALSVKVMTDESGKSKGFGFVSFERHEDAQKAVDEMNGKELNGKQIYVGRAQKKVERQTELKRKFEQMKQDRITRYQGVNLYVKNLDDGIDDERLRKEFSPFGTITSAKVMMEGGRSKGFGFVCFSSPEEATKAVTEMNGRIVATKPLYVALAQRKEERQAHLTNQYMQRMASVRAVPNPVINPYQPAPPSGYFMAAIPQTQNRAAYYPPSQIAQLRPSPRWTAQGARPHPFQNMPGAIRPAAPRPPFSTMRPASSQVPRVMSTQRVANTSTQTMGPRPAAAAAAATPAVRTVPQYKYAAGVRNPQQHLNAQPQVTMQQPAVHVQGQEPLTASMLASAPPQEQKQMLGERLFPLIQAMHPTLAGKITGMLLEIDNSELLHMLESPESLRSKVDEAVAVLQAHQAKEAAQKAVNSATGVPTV
# PABP FP inh: blocks human PABP binding to poly(A) RNA | fluorescence polarization | actives 1% (n = 290,000) | inhibition, % at 35 µM | AID 2014;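 note: calls also rest on retests at 20 µM and on dose response follow-up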
# eIF4H FP inh: inhibitors of RNA binding by human eIF4H; Q15056; AID 2012; actives 0.94% (n = 290,000); eIF4H fluorescence polarization binding assay; inhibition, % at 35 µM;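 note: calls also rest on retests at 20 µM and on dose response follow-up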
# ZTA DNA inh: counter-screen for EBNA-1 inhibitors: inhibitors of Epstein-Barr virus ZTA; P03206; ZTA-DNA binding, fluorescence polarization; inhibition, % at 11 µM; actives 0.15% (n = 320,000); in the data active = inhibition above about 33%
# EBNA-1 inh: blocks EBNA-1 binding to DNA; EBNA-1 DNA binding, fluorescence polarization; inhibition, % at 14.8 µM; actives 0.34% (n = 300,000); AID 1950; in the data active = inhibition above about 28%
# Numbers without * were called inactive; ? = inconclusive; . = not tested or not shown; + = active, no number. An excerpt weighted towards active compounds, which were near 2.1% of everything screened. Unless noted, the rule behind the calls is not given here.
SMILES,NS3 helicase inh,PABP1 MLLE inh,PABP FP inh,eIF4H FP inh,ZTA DNA inh,EBNA-1 inh
Cc1cn2c(N)c(C=C3C=C(Cl)C(=O)C(Cl)=C3)c(=O)nc2s1,14.6,-121.3,?,?,.,.
Cc1cccc(C(=O)Oc2ccc(/C=N/NC(=O)c3cc(O)cc(O)c3)cc2)c1,7.0,1.4,94.9*,99.3*,.,.
CSc1nnc2ccc(-c3ccccn3)nn12,-11.3,-3.5,-9.1,-11.3,2.9,-1.4
CC1CN(C2=Nc3cccc4cccc2c34)CC(C)O1 (configuration not stated),-5.3,29.4,+,65.8,-2.9,-6.5
O=C(Nc1ccccc1C(=O)O)c1cncc(Br)c1,7.5,-110.8,52.5,0.6*,-13.2,8.5
CCCCOC(=O)Nc1ccc(OC)cc1S(=O)(=O)N1CCOCC1,-1.2,6.3,0.0,-1.0,-9.1,1.3
Cc1ccc(-n2nc(-c3cccnc3)cc2C(=O)N2CCOCC2)c(C)c1,4.8,-7.6,14.5,-1.7,-0.3,1.4
O=C(Nc1cccc(-c2nn[nH]n2)c1)c1csc2c1CCCC2,16.4,7.5,7.2,6.7,-9.1,-6.0
CCOc1cc(Br)ccc1S(=O)(=O)N1CCC(C(N)=O)CC1,-2.4,9.8,103.7*,+,-19.8,-7.7
COc1cc(C2Nc3cccc4cccc(c34)N2)ccc1O,19.1,-10.2,38.9*,79.2*,8.5,4.0
c1cc2c3c(cccc3c1)C(N1CCN(C3=Nc4cccc5cccc3c45)CC1)=N2,-4.2,.,.,.,.,.
O=C(O)/C=C/C(=O)N1CCN(S(=O)(=O)c2cc(C(F)(F)F)ccc2Cl)CC1,-4.8,-0.9,69.0*,2.1*,-2.4,-0.8
O=C(c1ccc2ccccc2c1)N1CCCC1,3.4,3.8,8.5,57.3,-11.4,6.3
CCN1C(=O)/C(=C2\SC(=S)N(NC(=O)c3ccccc3O)C2=O)c2ccccc21,18.7,38.7*,20.6,-15.2,4.5,1.0
CCOc1ccc(-n2c(=O)c3c4c(sc3n(CC(=O)NCC3CCCO3)c2=O)CCC4)cc1 (configuration not stated),1.2,-0.3,21.0,15.2,4.8,4.0
CCCN(CC(=O)Nc1ccccc1OC)C(C)C(=O)NC(C)CCc1ccccc1 (configuration not stated),-9.4,19.4,0.1,2.6,-9.2,-16.9
C=C(C)C(=O)Nc1cccc(C2=NOC3(C2)C[C@H](C(N)=O)N(C(=O)COc2ccc(Cl)cc2)C3)c1 (some centres not stated),.,-5.7,49.6*,85.9*,-9.8,-6.6
CC#CCN(CC#CC)S(=O)(=O)c1ccc(-n2cnnn2)c(OC)c1,5.4,6.1,-3.7,-13.2,-1.3,2.8
CCOC(=O)C1CCN(C(=O)C2CC(=O)N(c3ccc4c(c3)OCCO4)C2)CC1 (configuration not stated),1.4,-1.9,59.9*,19.3,4.4,-5.8
CCC(=NCCc1ccc(OC)c(OC)c1)C1=C(O)CC(C)(C)CC1=O,-0.5,-0.9,60.1,+,2.6,-6.3
Fc1ccccc1NC(=S)Nc1cccc2cnccc12,-14.3,37.0*,2.1,57.8*,-1.6,4.9
Cc1ccc(S(=O)(=O)CC(=O)c2cc(C)c(O)c(C)c2)cc1,4.2,6.0,60.7*,2.8*,16.9,5.3
O=S(=O)(Nc1ccccc1)c1cccc2nsnc12,5.9,10.0,31.4,71.2*,-0.8,-5.5
Cc1cc2c(c(=O)o1)C(Cc1ccccc1)C(C#N)=C(N)O2 (configuration not stated),3.0,-14.6,59.1*,69.8*,11.2,4.4
CCCCC(CCC(=O)O)(C(=O)OCC)c1csc(Nc2ccccc2)n1 (configuration not stated),31.0,2.4,-6.7,-8.6,10.4,-3.4
SMILES,NS3 helicase inh,PABP1 MLLE inh,PABP FP inh,eIF4H FP inh,ZTA DNA inh,EBNA-1 inh
COC(=O)c1cccc(NC(=S)Nc2ccccc2Cl)c1,-10.2,21.4,13.2,-1.4,-4.0,-0.4
Cc1ccc(S(=O)(=O)N(CC(=O)N/N=C/c2cccc(C)c2)c2cccc3cccnc23)cc1,-2.6,16.1,-11.3,-8.3,-11.8,-1.1
Cc1cc(Br)ccc1NC(=O)CN(C)C(=O)CCSc1ccc(F)cc1,.,21.0,.,.,3.4,-20.2
CCOC(=O)C1=C(C)Nc2ccc(C)cc2S1,3.6,50.1*,-9.1,3.8,9.7,4.4
O=C(O)c1ccc(N2C(=O)/C(=C/c3ccc(-c4ccc([N+](=O)[O-])cc4)o3)C=C2c2ccccc2)cc1,39.7*,-81.5,-2.8,33.2,9.5,12.6
CC(C)CC(NC(=O)OC(C)(C)C)C(=O)NCc1ccccc1 (configuration not stated),-0.3,-7.0,-0.3,-5.7,1.1,-6.5
O=C(NC(=S)Nc1ccc2c(c1)OCO2)c1ccccc1,7.4,17.1,6.3,0.2,4.9,-4.8
C/C(=N\NC(=S)Nc1c(C)cccc1C)c1ccc(O)cc1,2.7,30.3,-11.6,1.6,-1.9,-6.2
CN1CC(=O)Nc2ccccc2C1=O,0.7,-8.8,6.7,-4.2,-1.9,-6.0
Cc1ccc(S(=O)(=O)N(C)C)cc1NC(=O)COC(=O)c1ccc2c(c1)OCO2,-6.0,-16.0,-2.3,-4.5,-10.8,-14.4
CCCc1nc2c(=O)n(C)c(=O)[nH]c2n1C,-6.2,4.0,58.6*,53.4*,10.6,13.9
CC(=O)c1c(C)[nH]c(C(=O)OCC(=O)Nc2ccc([N+](=O)[O-])cc2Cl)c1C,5.9,1.7,62.0*,-0.6,-1.5,20.8
CCCn1c2ccccc2c2nnc(SC(CC)C(=O)Nc3sc4c(c3C#N)CCCC4)nc21 (configuration not stated),8.8,15.2,4.4,-7.8,2.2,-10.7
Cc1cccc(NC2(C(F)(F)F)N=C3SCCN3C2=O)n1 (configuration not stated),1.9,39.6*,0.7,-4.7,2.8,4.4
COC(=O)c1ccc(C(=S)NCC2(N(C)C)CCCCC2)cc1,-1.4,16.9,-7.0,-4.7,-33.1,8.5
COc1ccc(S(=O)(=O)Nc2cccnc2)cc1,5.3,-4.8,-2.2,-9.1,3.4,5.8
Cc1cccc(OCCc2c(C)[nH]c(=S)[nH]c2=O)c1,-0.9,-7.7,0.5,-4.9,-11.9,1.7
CC(C)Nc1nc(NCCN2CCCC2)c2sc(-c3ccccc3)cc2n1,.,-9.9,.,.,.,.
O=C(CNC(=O)Cc1ccccc1)N=Nc1c(O)[nH]c2ccccc12,11.0,5.6,6.2,2.7,-7.2,-0.9
Cc1onc(-c2ccccc2Cl)c1C(=O)NCc1ccco1,20.7,-1.8,75.3*,95.0*,-5.8,9.2
CC(C)CC(NC(=O)C(COCc1ccccc1)NC(=O)OC(C)(C)C)C(=O)NN (configuration not stated),3.0,11.1,67.5,+,4.5,-12.8
C/C(=N\NC(=O)c1cc(O)ccc1O)c1cccc(NC(=O)c2cccc(Cl)c2)c1,23.7,2.2,28.9*,85.0*,-4.1,4.8
CCC(=O)/C=C1/Sc2ccc(OC)cc2N1CCO,-3.5,44.9*,8.1,-6.4,0.3,-2.6
Cc1ccc(OCC(=O)Nc2nnc(S(=O)(=O)N3CCCCC3)s2)cc1,7.5,-57.7,22.9*,83.0*,7.2,10.0
COc1cc(NS(=O)(=O)c2ccc(NC(=S)NC(=O)/C=C/c3ccc(F)cc3)cc2)ncn1,8.0,40.5*,2.3,5.9,3.0,-7.8
CCCS(=O)(=O)Nc1c(C(=O)O)[nH]c2ccc(OC)cc12,-0.8,6.9,5.4,-5.1,-8.7,-0.8

# From PubChem
